ATG4B inhibitor: inhibitors of human ATG4B cysteine protease; 340,000 compounds, 0.51% hits; AID 504462; inhibition, % at 8.33 µM; Q9Y4P1; ATG4B cleavage of LC3-PLA2, NBD-HPC fluorescence, 1 h; in the data active = inhibition above about 40%
Target sequence (Q9Y4P1 whole entry, looked up): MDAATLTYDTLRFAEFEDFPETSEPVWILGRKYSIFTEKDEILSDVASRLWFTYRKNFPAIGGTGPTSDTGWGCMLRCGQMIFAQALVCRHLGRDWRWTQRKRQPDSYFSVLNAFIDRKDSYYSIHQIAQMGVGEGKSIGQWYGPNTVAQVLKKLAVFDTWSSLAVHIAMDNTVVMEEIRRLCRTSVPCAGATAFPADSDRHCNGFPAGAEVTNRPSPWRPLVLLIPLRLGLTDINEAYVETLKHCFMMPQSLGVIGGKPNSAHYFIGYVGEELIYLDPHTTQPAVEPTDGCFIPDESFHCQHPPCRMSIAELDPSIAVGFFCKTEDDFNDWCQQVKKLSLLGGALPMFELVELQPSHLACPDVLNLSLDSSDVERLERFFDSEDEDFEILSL
SENP1 inh: blocks the human SENP1 SUMO protease catalytic domain | Q9P0U3 | recombinant SENP1 catalytic domain, CyPet-SUMO1-YPet FRET cleavage | inhibition, % at 10 µM | 360,000 compounds, 0.21% hits | AID 624204;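 active = inhibition at least 30% at 10 µM, raw YFP signal under a set limit, fluorescence ratio 0.5 to 1.5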
Target sequence (Q9P0U3 419-644 limits assumed): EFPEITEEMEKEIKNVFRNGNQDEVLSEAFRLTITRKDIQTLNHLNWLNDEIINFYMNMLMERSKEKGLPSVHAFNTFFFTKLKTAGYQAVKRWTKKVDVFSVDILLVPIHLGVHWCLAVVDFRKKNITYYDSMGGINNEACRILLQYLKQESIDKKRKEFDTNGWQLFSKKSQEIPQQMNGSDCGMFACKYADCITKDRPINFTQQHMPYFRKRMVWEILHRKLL
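system = hSENP1 catalytic domain, recombinant | reagent = SFCypet-SUMO1-SFYpet substrate at 25 nM | doses = one dose per compound, 10 µM, 0.5% DMSO | incubation = enzyme reaction for 50 min at room temperature, dark | measured by = FRET, CFP and YFP emission | controls = no-enzyme low, enzyme-DMSO high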
TPT1 inh: inhibitors of Candida albicans tRNA 2'-phosphotransferase TPT1 | inhibition, % at 5 µM | 300,000 compounds, 0.81% hits | recombinant caTPT1, FP RNA substrate dephosphorylation | AID 1962;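 active = inhibition above the mean of all tested compounds plus 3 SD, set per screening campaign, cut at about 24% in these data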
HNF4A DNA FP: change in binding of human HNF4 alpha to DNA; HNF4a-FITC DNA binding, fluorescence polarization, 1 h; activity change, % at 10 µM; 360,000 compounds, 0.3% hits; in the data active = activity change above about 30%, passing the limit was not always enough
Rpn11 inh: blocks the human proteasome subunit Rpn11; inhibition, % at 20 µM; AID 588493; O00487; human 26S proteasome, Ub4-pepOG fluorescence polarization; 20S core pre-blocked with epoxomicin; 360,000 compounds, 0.59% hits;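 active = inhibition at 20 µM, scaled to each plate's controls, above about 33%, limit read from the data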
CSN deneddyl inh: blocks human CSN-mediated cullin deneddylation; Purified CSN, SCF-Nedd8-OG deneddylation, fluorescence polarization; inhibition, % at 12.5 µM; 360,000 compounds, 0.38% hits; AID 651999;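 active = pattern-corrected inhibition above about 35%, with an unprinted fluorescence ratio check between 0.5 and 1.5, limit read from the data, passing the limit was not always enough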
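Schedule: reaction 90 min, room temperature / Assay system: HEK293T-derived human Csn5 enzyme / Input: Csn5 at 0.24 nM final / Measure: inhibition of Csn5 cleavage, % / Control set: substrate-only high control, full reaction low control / Technique: fluorescence polarization of the substrate / Buffer or medium: Tris/NaCl/DTT buffer, pH 7.5 / Reagent: SCFSkp2-Nedd8OG substrate at 10 nM final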
Hits are given with their value; - = inactive; . = no result shown. Only some compounds are listed: those with a hit (about 2% of all), similar ones and a draw of the others.

SMILES | ATG4B inhibitor | SENP1 inh | TPT1 inh | HNF4A DNA FP | Rpn11 inh | CSN deneddyl inh
O=C(COc1ccc([N+](=O)[O-])cc1)NC(C(=O)O)C(O)c1cccc([N+](=O)[O-])c1 (stereo not given) | - | - | - | - | - | 53.1
Cn1c(=O)oc2cc(S(=O)(=O)N3CCc4ccccc43)ccc21 | - | - | - | - | - | -
CCC(C)NC(=O)CN1C(=O)c2cccc3cccc1c23 (stereo not given) | - | - | . | - | - | -
Cc1ccc(C2NC(=NCc3ccccc3)Nc3nc(C)cc(=O)n32)cc1 (stereo not given) | - | - | - | - | - | -
COc1ccc([C@H]2CC(=O)C[C@@H](CCn3cc(C)nn3)O2)cc1 | . | - | . | - | . | -
NC(=O)C1CCCN(C(=O)CCC(=O)c2cccs2)C1 (stereo not given) | - | - | . | - | - | -
O=C(COC(=O)c1ccc2[nH]c3c(c2c1)CCCC3)Nc1ccccc1Cl | - | - | - | - | - | -
O=C(O)c1ccc2c(c1)C(=O)/C(=C\c1ccco1)C2=O | - | 30.6 | - | - | - | -
O=C(O)/C(=C/c1ccc(Cl)c([N+](=O)[O-])c1)c1ccc(S(=O)(=O)N2CCCCC2)s1 | - | - | . | - | - | -
COc1ccc(OC)c(-c2c3cc(O)c(=O)cc-3oc3cc(O)c(O)cc23)c1 | - | - | - | - | - | 45.7
O=C1NC[C@@H](Cc2cccc3ccccc23)N(CCc2cccc(F)c2)C1=O | . | - | . | - | . | 54.4
COc1ccc(NS(=O)(=O)c2cccc(C(=O)NCc3ccccc3CN3CCCC3)c2)cc1 | - | - | . | - | - | -
Cc1cc(C)cc(NC(=O)Cn2nnc(C(=O)NCCc3ccccc3)c2N)c1 | - | - | - | - | - | 37.1
C[C@@H]1COC(=O)[C@H](Cc2ccc(F)cc2)C/C=C\C[C@@H](CC(=O)NCCO)C(=O)N1 | - | - | . | - | - | -
O=C(COc1ccccc1)Nc1sc2c(c1C(=O)NCc1cccnc1)CCCC2 | - | - | - | - | - | 40.9
O=Cc1ccc2oc3nc4n(c(=O)c3c(=O)c2c1)CCCS4 | - | - | - | - | . | 44.8
CN(Cc1cnn(-c2ccccc2)c1)C(=O)c1ccc(S(=O)(=O)NCc2ccco2)cc1 | . | - | . | - | - | 45.0
Cc1ccc(-n2nnnc2-c2ccccc2)cc1 | - | - | - | - | - | -
Cc1occc(=O)c1OC(=O)Nc1ccc(Cl)c(Cl)c1 | - | - | - | - | 41.5 | -
Nc1c2c(nc3ccccc13)CCC2 | - | - | - | 34.9 | - | -
COc1cc2c(-c3ccc(O)cc3)nc3c(c(C)nn3-c3ccccc3)c2cc1OC | - | - | - | 160.1 | - | -
O=C(COC(=O)c1ccc(S(=O)(=O)NCc2ccco2)cc1)Nc1ccccc1 | - | - | . | - | - | 36.9
CC1=C(C(=O)N(C)C)CC(CC(=O)NCCc2ccccn2)C(=O)N1Cc1ccccc1 (stereo not given) | . | - | . | - | - | -
Nc1sc(-c2ccccc2)cc1C(=O)NCCc1ccc(Cl)cc1 | . | - | . | 56.5 | . | -
Cc1ccc(NC(=O)Cn2nnc(C(=O)NCCc3ccccc3)c2N)c(C)c1 | - | - | - | - | - | 55.2
SMILES | ATG4B inhibitor | SENP1 inh | TPT1 inh | HNF4A DNA FP | Rpn11 inh | CSN deneddyl inh
CCOc1cc(/C=C2/C(=N)N3C(=NC2=O)SN=C3S(=O)(=O)C(C)C)ccc1OC(=O)c1ccco1 | - | - | - | 38.6 | . | -
Cc1ccccc1N1CC(=O)N(c2ccccc2C)CC1=O | - | - | - | - | - | -
CC(C)(C)N(Cc1ccccc1)C(=O)COC(=O)c1ccc2ccccc2n1 | - | - | . | - | - | -
C[C@@H]1CC[C@H](Cc2ccc(-n3cccc3)cc2)N1C(=O)OC(C)(C)C | . | - | . | - | - | -
Cn1c(O)c(N=Nc2nc(-c3ccccc3)cs2)c2ccccc21 | - | 45.9 | - | - | . | -
O=C(N1CCCCC1)C1(c2ccccc2)CCCCC1 | - | - | - | - | - | 37.3
COc1cccc(NC(=O)C2(C)CCN2Cc2ccc3ccccc3c2)c1 (stereo not given) | . | - | . | - | - | -
O=[N+]([O-])c1ccc(Sc2cccc3cccnc23)cc1 | - | - | - | - | - | -
O=C(NCc1ccco1)c1cccc2c1C(=O)c1ccc(N3CCCC3)cc1S2(=O)=O | - | - | . | 52.0 | . | -
CCN(CC)c1ccc(NC2CC(=O)N(CCc3ccc(OC)cc3)C2=O)cc1 (stereo not given) | - | - | - | 57.2 | . | 51.4
C=C(C)C(=O)Oc1ccc(N=Nc2ccc(C)cc2)ccc1=O | - | 34.1 | . | - | - | -
CCCCCCCC(=O)Oc1ccc(C(=O)Nc2cc(C)on2)cc1 | - | - | - | - | - | -
CC1(C)Cc2c(sc(NC(=O)C(=O)NCC3CCCO3)c2C(N)=O)CO1 (stereo not given) | - | - | - | - | - | -
O=C(NCc1cccc(OC(F)(F)F)c1)c1cccc2c1C(=O)c1ccc(-c3ccc(F)cc3OCc3ccccc3)cc1S2(=O)=O | - | - | . | - | - | -
COCOCCn1cc(CN2CCS(=O)(=O)N(Cc3ccc(-c4ccc(OC)cc4)cc3)C(C)C2=O)nn1 (stereo not given) | . | - | . | - | - | -
Cc1c(Cl)c([N+](=O)[O-])nn1CCCC(=O)Nc1cccnc1 | - | - | - | - | - | -
Cn1nc(C(F)(F)F)cc1-c1ccc(/C=C(\C#N)C(=O)c2ccccc2)s1 | - | - | - | - | . | 67.7
Clc1cccc(-c2nc3ccc(Br)cn3c2Cc2ccsc2)c1 | . | - | . | 34.7 | - | -
Cc1ccc(NC(=O)c2cc(-c3ccco3)nc3ccccc23)cc1S(=O)(=O)N1CCOCC1 | - | - | - | - | - | 37.4
Cn1ccc2c(-c3ccc4c(c3)OCCO4)cc3c(c21)C1CCC3O1 (stereo not given) | . | - | . | - | - | -
O=C(CSc1nnc(CNC(=O)c2ccccc2F)o1)NCc1ccco1 | - | - | - | - | - | 39.8
COC(=O)c1cc(NC(=O)c2cccc(C(F)(F)F)c2)c(=O)oc1C | - | - | - | - | - | -
COc1ccc(N(CC(=O)NCCSCc2ccccc2Cl)S(C)(=O)=O)cc1Cl | - | - | - | - | - | -

From PubChem
